S1P4 antag – human S1P4 receptor antagonism. O95977. S1P4-expressing cells, antagonist mode, reporter read-out. inhibition, % at 4.98 µM. 0.26% of 220,000 active. AID 1510; in the data active means inhibition above about 29%;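 further: 0% = wells stimulated with agonist and 100% = vehicle wells without agonist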
NPY-Y2 PAM-ag – potentiates or activates human NPY-Y2 receptor | P49146 | cells expressing NPY-Y2, potentiator/agonist read-out | activation, % at 3.6 µM | 0.45% of 220,000 active | AID 1359; in the data active means activation above about 27%;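 further: cells stimulated with NPY near EC25 plus isoproterenol at EC100; 0% = vehicle plus submaximal agonist and 100% = vehicle plus saturating agonist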
NPY Y1 blocker – blocks the human neuropeptide Y Y1 receptor. P25929. HEK293-CNG Y1 cells, membrane potential fluorescence; NPY at EC95, then isoproterenol. inhibition, % at 3.6 µM. 1% of 200,000 active;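 active means inhibition above the campaign mean inhibition of all tested compounds plus 3 SD, cut at about 20% in these data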;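 further: 0% = DMSO wells given NPY plus isoproterenol and 100% = isoproterenol alone without NPY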
Target sequence (P25929 whole entry, looked up): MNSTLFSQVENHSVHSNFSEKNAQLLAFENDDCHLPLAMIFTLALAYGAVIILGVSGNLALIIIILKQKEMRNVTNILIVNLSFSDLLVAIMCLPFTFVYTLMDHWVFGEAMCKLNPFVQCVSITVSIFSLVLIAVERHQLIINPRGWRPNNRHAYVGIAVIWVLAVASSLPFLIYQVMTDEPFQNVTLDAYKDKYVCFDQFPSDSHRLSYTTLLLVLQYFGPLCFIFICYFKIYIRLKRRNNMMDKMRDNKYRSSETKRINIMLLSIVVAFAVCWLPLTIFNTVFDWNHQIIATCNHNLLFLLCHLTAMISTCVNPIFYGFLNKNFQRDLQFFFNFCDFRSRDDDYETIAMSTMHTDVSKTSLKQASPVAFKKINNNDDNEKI
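Benchmarks – high control isoproterenol alone, low control NPY with isoproterenol · Material – HEK293 Y1/CNG channel cell line · Times – dye 3 h, compound 60 min room temperature, stimulation 45 min · Probe or stimulus – NPY (25 nM), isoproterenol (1 µM), Ro 20-1724 (25 µM) · Evaluation – % inhibition of NPY effect · Signal – fluorescence, membrane potential probe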
NPY-Y1 PAM-ag – potentiates or activates human NPY-Y1 receptor | P25929 | NPY-Y1 expressing cells, potentiator/agonist activation | activation, % at 3.6 µM | 0.37% of 220,000 active | AID 1304; in the data active means activation above about 33%, passing the limit was not always enough;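 further: cells stimulated with NPY at EC10 then isoproterenol at EC100; 0% = low agonist plus stimulus and 100% = saturating agonist plus stimulus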
S1P4 agonist – activates the human S1P4 receptor. O95977. activation, % at 4.98 µM. S1P4-expressing cell line, agonist reporter assay. 0.35% of 220,000 active; in the data active means activation above about 11%;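 further: 0% = DMSO vehicle and 100% = reference agonist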
NPY-Y2 antag – antagonists of human neuropeptide Y receptor Y2; NPY-Y2 expressing cells, antagonist mode; P49146; inhibition, % at 2.7 µM; 0.99% of 140,000 active; in the data active means inhibition above about 17%;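 further: 0% = vehicle with agonist challenge and 100% = reference antagonist with challenge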
* marks the source's active call; other numbers are inactive results; / = no result shown. Most compounds without a hit are left out; they make up all but 2.4% or so of the library.

SMILES	S1P4 antag	NPY-Y2 PAM-ag	NPY Y1 blocker	NPY-Y1 PAM-ag	S1P4 agonist	NPY-Y2 antag
COc1ccc(NC(=O)Cc2nc3ccccc3[nH]2)cc1	-2.6	-22.8	13.0	-48.8	0.7	22.1*
Cc1cc(C(=O)NNc2c(Cl)cccc2Cl)n(C(C)(C)C)n1	-4.6	-3.4	/	17.0	-0.1	/
O=C(O)C(Cc1ccccc1)N1C(=O)/C(=C/c2cccc3ccccc23)SC1=S (configuration not stated)	5.9	-22.4	10.1	-55.2	-0.5	19.9*
Cn1cccc1C(=O)NC(=O)COC(=O)CNC(=O)c1ccc(Cl)cc1Cl	-6.1	4.2	2.2	12.3	1.9	/
CC(C)(C)NCC(O)COc1ccc(Br)cc1 (configuration not stated)	5.0	97.4*	-11.4	107.5*	-1.1	/
CCN(CC)c1ccc(/C=N/NC(=O)c2cccc(S(=O)(=O)Nc3ccccc3OC)c2)c(O)c1	-5.1	34.7*	-9.5	46.5*	0.0	-0.9
Clc1ccc(CN(Cc2ccc(Cl)cc2)c2nn[nH]n2)cc1	17.3	-26.1	31.3*	-29.8	-0.4	/
CC(=O)SC(C)CC(=O)Nc1ccccc1 (configuration not stated)	-6.0	33.7*	-18.6	41.9*	-0.1	-6.6
COc1ccc(OCCCNCCc2ccccc2)cc1	-12.1	-10.7	21.3*	0.4	-0.5	/
COC(=O)C(=CC(=CN(C)C)C=C(C(=O)OC)C(=O)OC)C(=O)OC	-1.3	10.5	/	10.1	-0.6	/
CNC(=O)COC(=O)c1c2c(nc3ccccc13)CCC2	6.4	-0.9	/	10.8	0.5	/
CCc1ccc(-c2nc(CSCC(=O)NCc3ccco3)c(C)o2)cc1	1.2	-7.7	21.1*	-2.7	1.2	/
C=CCc1ccccc1OCC(O)CN1CCN(Cc2ccc3c(c2)OCO3)CC1 (configuration not stated)	-5.9	87.1*	-16.2	92.2*	-2.0	6.6
Cc1ccc(-c2nc3ncccc3o2)cc1NC(=O)c1cc2ccccc2o1	7.1	20.1	22.2*	10.2	-0.4	19.7*
Clc1ccc(-c2ccc(/C=N/Nc3cc(N4CCOCC4)nc(N4CCOCC4)n3)o2)cc1	-16.9	12.8	-0.8	1.0	-1.4	8.4
O=C(NC1CCCCCC1)c1cc(S(=O)(=O)N2CCCCC2)ccc1N1CCOCC1	0.5	-2.4	21.0*	-1.0	2.0	/
COC(=O)CNC(c1ccccc1)c1cc(Br)ccc1NC(=O)CNC(=O)OCc1ccccc1 (configuration not stated)	-6.7	-5.2	25.0*	1.1	-0.4	29.4*
CC(=O)SC(C)CC(=O)NCc1ccccc1 (configuration not stated)	-6.6	54.1*	-8.8	118.7*	0.4	-5.8
Cc1nc(NC(C)c2ccccc2)c2c3c(sc2n1)CCC3 (configuration not stated)	7.6	-20.2	38.3*	-66.3	1.1	17.2*
COc1cc(C)c(/C=C(\C#N)C(=O)Nc2cccc(C)c2)cc1C(C)C	-14.5	-0.2	14.5	-22.5	0.1	5.3
O=C(O)c1ccccc1C(=O)Nc1cccc([N+](=O)[O-])c1	-11.9	-7.4	/	-3.7	1.6	/
COC(=O)Nc1nc(-c2ccccc2)c(C(=O)c2ccccc2)s1	26.3	-21.4	29.5*	-18.2	-4.2	13.0
O=C(CNC(=S)N(Cc1ccccc1)Cc1cccnc1)N1CCOCC1	2.1	1.6	6.3	1.3	-0.8	/
Cc1ccc(C(C)C)c(OCC(O)CN2CCOCC2)c1 (configuration not stated)	-15.4	76.0*	-13.4	89.0*	0.5	1.0
O=C(C1CC12CCCC2)N1CCC(CO)(Cc2ccccc2Cl)CC1 (configuration not stated)	-16.0	7.9	2.7	10.3	0.3	/
SMILES	S1P4 antag	NPY-Y2 PAM-ag	NPY Y1 blocker	NPY-Y1 PAM-ag	S1P4 agonist	NPY-Y2 antag
COc1ccc(C2c3c(ncn(Cc4ccco4)c3=N)Oc3ccc4ccccc4c32)cc1 (configuration not stated)	5.0	-9.9	18.1	-8.7	-0.2	14.5
Cc1ccc(OCC(O)CN2CCN(CC(O)COC(C)C)CC2)c(C(C)(C)C)c1 (configuration not stated)	-11.9	93.0*	-14.9	95.6*	-0.7	4.8
CSc1nc(O)cc(=O)n1-c1ccc(F)cc1	2.0	0.0	2.8	-4.7	0.2	/
COc1ccc(C(=O)/C(=C/N(C)C)S(=O)(=O)c2ccccc2)cc1	0.8	3.0	-0.2	3.5	0.5	/
CCN(CC)CCSc1nc(O)c(-c2ccccc2)c(=O)n1-c1ccccc1	-9.1	-8.2	-2.4	-12.5	-1.7	/
O=C(COC(=O)/C=C/c1ccc(OC(F)F)cc1)NCc1cccs1	-12.8	-7.2	2.5	-1.6	-0.5	7.2
CC1C(=O)Nc2ccccc2N1C(=O)c1ccccc1 (configuration not stated)	-8.0	2.0	11.1	16.5	2.1	/
CC(C)c1ccc(NC(=O)Nc2cc3sccc3n2C)cc1	-9.0	-1.4	-1.6	-1.8	-3.0	-0.8
COc1ccc(-c2nc(C#N)c(N3CCN(c4ccccc4)CC3)o2)cc1	8.8	-7.8	4.0	-16.8	-1.8	-0.6
C=CCc1ccccc1OCC(O)CNC(=O)c1ccccc1C(=O)O (configuration not stated)	1.6	92.4*	/	86.9*	2.6	/
CCCCC(c1nnnn1C1CCCC1)N1CCN(C2CCCC2)CC1 (configuration not stated)	-8.3	-27.2	30.9*	-19.9	-1.4	45.9*
COc1ccc(C2=Nn3c(nnc3-c3ccccc3OC)SC2)cc1OC	5.6	-31.6	29.8*	-74.9	-2.6	29.9*
Clc1ccc(COn2c(-c3ccc(Cl)cc3)nc3ccccc32)cc1	7.5	-149.5	84.2*	-201.8	1.9	61.2*
Cc1ccc(C(C2C(=O)CC(C)(C)CC2=O)C2C(=O)CC(C)(C)CC2=O)s1	11.7	4.0	-1.7	3.2	-1.5	3.0
Cc1cc(C)nc(NC(=O)CSc2nn(-c3ccccc3)c(=S)s2)n1	3.1	-1.2	/	4.3	1.4	/
Clc1ccc(CN2C3=NCCCN3c3ccccc32)cc1Cl	0.8	-18.5	21.2*	-21.5	2.8	/
CCN1c2ccccc2-c2nc3ccccc3n2C1c1cccs1 (configuration not stated)	-19.2	-9.2	36.7*	-10.4	1.7	25.2*
COc1ccc(N2CCN(c3oc(COc4ccc(Cl)cc4)nc3C#N)CC2)cc1	6.9	-8.0	48.7*	-39.8	1.0	24.0*
Cc1ccc([N+](=O)[O-])c(OCC(O)CNC(C)(C)C)c1 (configuration not stated)	0.3	104.7*	/	112.6*	-2.5	/
CN(C)/C=C(/C(=O)c1ccccc1Cl)S(=O)(=O)c1ccccc1	-6.0	-16.6	39.2*	-9.4	1.8	2.7
CCSc1nnc([C@H](Cc2ccccc2)NC(=O)OC(C)(C)C)o1	-11.5	-3.5	7.3	-11.6	2.6	0.3
